According to ChEMBL document CHEMBL4014315 (J Med Chem, 2017):
The source made the active and inactive calls. The rule behind the calls is not given here.

Experiments:
[1] = molecular target: T1, Broad substrate specificity ATP-binding cassette transporter ABCG2 (Homo sapiens, UniProt Q9UNQ0); assay: Inhibition of recombinant human GFP-fused ABCG2 expressed in MDCK2 cells assessed as reduction in Hoechst 33342 efflux preincubated for 30 mins followed by Hoechst 33342 addition measured immediately at 60 sec time interval for 120 mins by fluorescence assay; type: cell-based
T1 sequence (Q9UNQ0 whole entry): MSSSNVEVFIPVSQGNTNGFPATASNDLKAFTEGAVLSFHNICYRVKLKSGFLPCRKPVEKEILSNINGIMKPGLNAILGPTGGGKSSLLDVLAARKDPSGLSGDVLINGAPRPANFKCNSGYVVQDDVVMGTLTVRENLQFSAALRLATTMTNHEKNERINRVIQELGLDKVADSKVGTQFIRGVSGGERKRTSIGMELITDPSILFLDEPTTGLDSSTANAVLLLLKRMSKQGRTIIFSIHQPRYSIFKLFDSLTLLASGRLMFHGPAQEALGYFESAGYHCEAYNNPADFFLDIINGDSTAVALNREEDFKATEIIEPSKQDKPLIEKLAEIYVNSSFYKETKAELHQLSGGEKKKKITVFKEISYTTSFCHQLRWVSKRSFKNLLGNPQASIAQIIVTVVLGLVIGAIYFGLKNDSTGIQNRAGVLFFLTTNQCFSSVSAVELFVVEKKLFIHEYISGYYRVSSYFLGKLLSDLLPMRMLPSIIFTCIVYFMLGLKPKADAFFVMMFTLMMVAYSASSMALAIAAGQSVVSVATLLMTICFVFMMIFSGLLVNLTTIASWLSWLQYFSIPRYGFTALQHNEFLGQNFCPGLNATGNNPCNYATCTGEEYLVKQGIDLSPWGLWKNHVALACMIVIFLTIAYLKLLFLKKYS
Procedure, shortened: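 Hoechst 33342 accumulation assay: the dye is an ABCG2 substrate whose fluorescence rises when bound to DNA or embedded in membrane. Intracellular accumulation serves as the read-out of transporter inhibition.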

[2] = molecular target: T2, ABCG2 (Homo sapiens, UniProt Q9UNQ0); assay: Inhibition of recombinant human GFP-fused ABCG2 expressed in MDCK2 cells assessed as reduction in Hoechst 33342 efflux at […] preincubated for 30 mins followed by Hoechst 33342 addition measured immediately at 60 sec time interval for 120 mins by fluorescence assay relative to Ko143; type: cell-based; conditions: MDCK2 cells expressing recombinant GFP-fused human ABCG2, probe Hoechst 33342, read-out: Imax
T2 sequence (Q9UNQ0 whole entry): T1 sequence (Q9UNQ0 whole entry)

[3] = Cytotoxicity against ABCG2 over-expressing MDCK2 cells assessed as cell growth inhibition after 72 hrs by MTT assay; type: ADME, cell-based, Canis lupus familiaris, MDCK-II; conditions: dog
[4] = Cytotoxicity against MDCK2 cells assessed as cell growth inhibition after 72 hrs by MTT assay; type: cell-based, Canis lupus familiaris, MDCK-II; conditions: dog
[5] = Therapeutic index, ratio of GI50 for ABCG2 over-expressing MDCK2 cells to IC50 for recombinant human GFP-fused ABCG2 expressed in MDCK2 cells; type: cell-based
[6] = molecular target: T2, ABCG2; assay: Activation of ABCG2 (unknown origin) ATPase activity expressed in baculovirus infected high five cell membranes assessed as protein Vmax by ascorbic acid/ammonia molybdate reaction-based colorimetric analysis relative to basal control; conditions: read-out: Vmax
Procedure, shortened: (§1)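 Colorimetric ATPase assay of ABCG2 membranes; activity expressed relative to control. Where data were biphasic, a combined increasing plus decreasing logistic equation with the Hill coefficient fixed at one was fitted, giving an activating and an inactivating K.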

[7] = molecular target: T1, Broad substrate specificity ATP-binding cassette transporter ABCG2; assay: Inhibition of ABCG2 (unknown origin) ATPase activity expressed in baculovirus infected high five cell membranes by ascorbic acid/ammonia molybdate reaction-based colorimetric analysis; procedure, shortened: as §1
[8] = molecular target: ATP-dependent translocase ABCB1 (Homo sapiens, UniProt P08183); assay: Inhibition of ABCB1 in human A2780adr cells assessed as reduction in calcein AM levels preincubated for 30 mins followed by calcein AM addition measured immediately at 60 sec time interval for 60 mins by fluorescence assay; type: cell-based
Procedure, shortened: (§2)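 Calcein AM assay in A2780adr cells (ABCB1 overexpressing) and H69AR cells (ABCC1 overexpressing). Compounds were screened at 10 µM, with inhibition relative to cyclosporine A as the total-inhibition control.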

[9] = molecular target: ABCB1 (Homo sapiens, UniProt P08183); assay: Inhibition of ABCB1 in human A2780adr cells assessed as reduction in calcein AM levels at 10 uM preincubated for 30 mins followed by calcein AM addition measured immediately at 60 sec time interval for 60 mins by fluorescence assay relative to Cyclosporine A; type: cell-based; conditions: probe calcein AM; procedure, shortened: as §2
[10] = molecular target: T1, Broad substrate specificity ATP-binding cassette transporter ABCG2; assay: Activation of ABCG2 (unknown origin) ATPase activity expressed in baculovirus infected high five cell membranes by ascorbic acid/ammonia molybdate reaction-based colorimetric analysis; conditions: read-out: EC50; procedure, shortened: as §1
[11] = molecular target: T1, Broad substrate specificity ATP-binding cassette transporter ABCG2; assay: Inhibition of human GFP-fused ABCG2 expressed in MDCK2 cells assessed as potentiation of SN-38 induced cytotoxicity by measuring cell viability at 1 uM after 72 hrs by MTT assay; type: cell-based
Procedure, shortened: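 Reversal MTT assay in ABCG2-overexpressing MDCK II cells: SN-38 dilutions were combined with different modulator concentrations. Parental MDCK II cells defined total inhibition, and overexpressing cells without modulator defined no inhibition. GI50 values were plotted against log modulator concentration to derive IC50.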

[12] = molecular target: T1, Broad substrate specificity ATP-binding cassette transporter ABCG2; assay: Ratio of IC50 for inhibition of human GFP-fused ABCG2 expressed in MDCK2 cells to EC50 for inhibition of human GFP-fused ABCG2 expressed in MDCK2 cells assessed as potentiation of SN-38 induced cytotoxicity by measuring cell viability; type: cell-based
[13] = molecular target: T1, Broad substrate specificity ATP-binding cassette transporter ABCG2; assay: Non-competitive inhibition of recombinant human GFP-fused ABCG2 expressed in MDCK2 cells up to 100 nM preincubated for 30 mins followed by varying levels of Hoechst 33342 addition measured immediately at 60 sec time interval for 120 mins by Lineweaver-Burk plot analysis; type: cell-based; conditions: 2 h
Procedure, shortened: (§3)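 Kinetics were run with Hoechst 33342 as the fluorescent ABCG2 substrate at varying levels, combined with several modulator concentrations. Data were analysed by double-reciprocal Lineweaver-Burk, half-reciprocal Hanes-Woolf and Cornish-Bowden direct linear plots. Changes in Vmax and KM with modulator concentration defined the mode: competitive, non-competitive or mixed type.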

[14] = molecular target: T1, Broad substrate specificity ATP-binding cassette transporter ABCG2; assay: Non-competitive inhibition of recombinant human GFP-fused ABCG2 expressed in MDCK2 cells up to 100 nM preincubated for 30 mins followed by varying levels of Hoechst 33342 addition measured immediately at 60 sec time interval for 120 mins by Hanes-Woolf plot analysis; type: cell-based; conditions: 2 h; procedure, shortened: as §3
[15] = molecular target: T1, Broad substrate specificity ATP-binding cassette transporter ABCG2; assay: Non-competitive inhibition of recombinant human GFP-fused ABCG2 expressed in MDCK2 cells up to 100 nM preincubated for 30 mins followed by varying levels of Hoechst 33342 addition measured immediately at 60 sec time interval for 120 mins by Cornish-Bowden plot analysis; type: cell-based; conditions: 2 h; procedure, shortened: as §3
[16] = tested on: MDCK-II; assay: Cytotoxicity against ABCG2 over-expressing MDCK2 cells assessed as effect on cell proliferation at low concentration after 72 hrs in absence of DMSO and presence of 1% methanol by MTT assay; type: ADME, cell-based, Canis lupus familiaris; conditions: dog
Procedure, shortened: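 Modified MTT viability assay in ABCG2-overexpressing MDCK II cells, run without DMSO and with a constant 1% methanol.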

[17] = tested on: MDCK-II; assay: Potentiation of SN-38 induced cytotoxicity against MDCK2 cells at 0.01 to 5 uM after 72 hrs by MTT assay; type: functional, cell-based; conditions: Canis lupus familiaris
Procedure, shortened: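 Parental MDCK II cells were given SN-38 dilutions combined with different modulator concentrations, with viability read by MTT.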

[18] = molecular target: ABCC1 (Homo sapiens, UniProt P33527); assay: Inhibition of ABCC1 in human H69AR cells assessed as reduction in calcein AM levels at 10 uM preincubated for 30 mins followed by calcein AM addition measured immediately at 60 sec time interval for 60 mins by fluorescence assay relative to Cyclosporine A; type: cell-based; conditions: probe calcein AM; procedure, shortened: as §2
[19] = molecular target: T1, Broad substrate specificity ATP-binding cassette transporter ABCG2; assay: Competitive inhibition of recombinant human GFP-fused ABCG2 expressed in MDCK2 cells up to 5620 nM preincubated for 30 mins followed by varying levels of Hoechst 33342 addition measured immediately at 60 sec time interval for 120 mins by Lineweaver-Burk plot analysis; type: cell-based; conditions: 2 h; procedure, shortened: as §3
[20] = molecular target: T1, Broad substrate specificity ATP-binding cassette transporter ABCG2; assay: Competitive inhibition of recombinant human GFP-fused ABCG2 expressed in MDCK2 cells up to 5620 nM preincubated for 30 mins followed by varying levels of Hoechst 33342 addition measured immediately at 60 sec time interval for 120 mins by Hanes-Woolf plot analysis; type: cell-based; conditions: 2 h; procedure, shortened: as §3
[21] = molecular target: T1, Broad substrate specificity ATP-binding cassette transporter ABCG2; assay: Competitive inhibition of recombinant human GFP-fused ABCG2 expressed in MDCK2 cells up to 1000 nM preincubated for 30 mins followed by varying levels of Hoechst 33342 addition measured immediately at 60 sec time interval for 120 mins by Cornish-Bowden plot analysis; type: cell-based; conditions: 2 h; procedure, shortened: as §3

Sequence of ATP-dependent translocase ABCB1 (P08183 whole entry): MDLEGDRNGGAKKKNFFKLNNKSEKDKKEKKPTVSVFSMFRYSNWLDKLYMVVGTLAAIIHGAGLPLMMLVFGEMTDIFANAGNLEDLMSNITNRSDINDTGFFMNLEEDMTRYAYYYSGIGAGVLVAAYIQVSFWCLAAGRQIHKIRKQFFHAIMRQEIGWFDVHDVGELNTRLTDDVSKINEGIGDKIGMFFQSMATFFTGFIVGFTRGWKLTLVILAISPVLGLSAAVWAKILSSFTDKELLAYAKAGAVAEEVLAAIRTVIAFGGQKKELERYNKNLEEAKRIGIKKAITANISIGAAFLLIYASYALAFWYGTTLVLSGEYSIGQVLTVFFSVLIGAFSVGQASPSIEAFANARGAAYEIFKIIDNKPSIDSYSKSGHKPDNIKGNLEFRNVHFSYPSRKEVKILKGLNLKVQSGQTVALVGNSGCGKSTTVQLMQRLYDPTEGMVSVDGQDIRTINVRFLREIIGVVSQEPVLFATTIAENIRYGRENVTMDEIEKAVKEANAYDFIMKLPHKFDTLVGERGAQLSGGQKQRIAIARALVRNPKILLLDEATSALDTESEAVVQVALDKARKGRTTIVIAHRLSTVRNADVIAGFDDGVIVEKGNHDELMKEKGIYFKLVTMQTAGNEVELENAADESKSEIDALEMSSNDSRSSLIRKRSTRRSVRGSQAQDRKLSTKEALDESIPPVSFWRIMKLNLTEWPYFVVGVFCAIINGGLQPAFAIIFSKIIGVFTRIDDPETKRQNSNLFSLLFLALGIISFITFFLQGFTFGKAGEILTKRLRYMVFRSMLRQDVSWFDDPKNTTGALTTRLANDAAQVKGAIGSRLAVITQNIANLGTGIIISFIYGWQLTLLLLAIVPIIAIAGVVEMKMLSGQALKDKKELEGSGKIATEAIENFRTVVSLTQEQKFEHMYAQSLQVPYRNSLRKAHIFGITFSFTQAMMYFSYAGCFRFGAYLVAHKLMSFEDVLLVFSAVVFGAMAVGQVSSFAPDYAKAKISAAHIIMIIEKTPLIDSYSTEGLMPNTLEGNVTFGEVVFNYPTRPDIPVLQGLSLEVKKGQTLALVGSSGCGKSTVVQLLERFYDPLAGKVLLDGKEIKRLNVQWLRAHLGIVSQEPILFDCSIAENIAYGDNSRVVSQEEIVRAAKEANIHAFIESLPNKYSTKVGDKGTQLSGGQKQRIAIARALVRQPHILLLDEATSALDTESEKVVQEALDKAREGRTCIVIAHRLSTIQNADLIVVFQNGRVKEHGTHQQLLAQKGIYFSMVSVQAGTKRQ
Sequence of ABCB1 (P08183 whole entry): as above
Sequence of ABCC1 (P33527 whole entry, the tested form may be a part): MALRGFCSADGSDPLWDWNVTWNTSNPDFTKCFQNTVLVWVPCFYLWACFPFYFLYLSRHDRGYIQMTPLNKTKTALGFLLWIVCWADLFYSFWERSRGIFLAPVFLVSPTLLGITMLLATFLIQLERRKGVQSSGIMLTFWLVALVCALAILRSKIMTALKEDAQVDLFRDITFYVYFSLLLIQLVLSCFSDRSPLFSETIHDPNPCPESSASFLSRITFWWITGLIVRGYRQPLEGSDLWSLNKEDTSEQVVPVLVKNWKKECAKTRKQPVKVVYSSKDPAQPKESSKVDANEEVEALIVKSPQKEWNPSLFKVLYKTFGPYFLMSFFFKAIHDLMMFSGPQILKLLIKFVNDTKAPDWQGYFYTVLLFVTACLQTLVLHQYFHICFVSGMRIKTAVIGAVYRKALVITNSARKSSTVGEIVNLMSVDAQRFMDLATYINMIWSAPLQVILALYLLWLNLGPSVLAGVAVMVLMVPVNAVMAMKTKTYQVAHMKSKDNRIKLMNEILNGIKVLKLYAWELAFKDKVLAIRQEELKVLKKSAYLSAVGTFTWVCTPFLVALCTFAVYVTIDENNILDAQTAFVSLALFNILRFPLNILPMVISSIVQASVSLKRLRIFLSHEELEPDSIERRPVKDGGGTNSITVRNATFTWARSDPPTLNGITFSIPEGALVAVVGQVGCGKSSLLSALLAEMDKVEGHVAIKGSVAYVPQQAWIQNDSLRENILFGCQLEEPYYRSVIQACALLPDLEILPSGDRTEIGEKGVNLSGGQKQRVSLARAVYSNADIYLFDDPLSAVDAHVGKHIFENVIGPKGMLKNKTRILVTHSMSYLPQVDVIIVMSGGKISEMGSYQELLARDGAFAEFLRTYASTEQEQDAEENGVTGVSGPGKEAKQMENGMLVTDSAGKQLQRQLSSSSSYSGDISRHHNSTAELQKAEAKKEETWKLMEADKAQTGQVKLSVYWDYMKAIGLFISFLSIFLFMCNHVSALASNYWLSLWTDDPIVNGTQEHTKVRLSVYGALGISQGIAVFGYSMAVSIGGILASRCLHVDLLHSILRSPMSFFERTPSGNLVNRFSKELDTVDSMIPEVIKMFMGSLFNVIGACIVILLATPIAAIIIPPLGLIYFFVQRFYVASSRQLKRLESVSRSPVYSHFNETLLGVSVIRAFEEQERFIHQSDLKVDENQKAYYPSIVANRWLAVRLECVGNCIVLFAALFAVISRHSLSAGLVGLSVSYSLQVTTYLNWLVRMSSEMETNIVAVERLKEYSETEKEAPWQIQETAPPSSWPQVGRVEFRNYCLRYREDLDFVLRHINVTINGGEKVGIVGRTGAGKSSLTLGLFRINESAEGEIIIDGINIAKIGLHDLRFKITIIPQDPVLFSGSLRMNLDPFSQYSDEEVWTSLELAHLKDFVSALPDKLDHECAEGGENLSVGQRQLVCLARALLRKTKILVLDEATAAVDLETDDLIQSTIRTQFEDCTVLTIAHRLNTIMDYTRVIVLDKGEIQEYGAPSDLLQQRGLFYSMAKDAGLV

Row | Structure (SMILES) | IC50 [1] | Emax at 2 h [2] | GI50 at 72 h [3] | GI50 at 72 h [4] | TI [5] | Emax [6] | IC50 [8] | inhibition at 1 h, 10 µM [9] | EC50 [10] | Activity [16] | also measured
1 | FC(F)(F)c1ccc(Nc2nc(-c3ccncc3)nc3ccccc23)cc1 | 488 nM | 80 to 110% | 117000 nM | 166000 nM | 240 | 152% | – | – | – | – | Ki [7]: 27000 nM
2 | COc1ccc(Nc2nc(-c3ccccn3)nc3ccccc23)cc1OC | 1060 nM | 80 to 110% | – | – | – | 152% | 6300 nM | > 25% | 79 nM | – | –
3 | O=[N+]([O-])c1ccc(Nc2nc(-c3cccnc3)nc3ccccc23)cc1 | 64.1 nM | 80 to 110% | 73300 nM | 74100 nM | – | 164% | – | – | 9 nM | Non-Toxic | inhibition (INH) [11]: Active; Ratio IC50/EC50 [12]: 3; inhibition (INH) [13]: Active; inhibition (INH) [14]: Active; inhibition (INH) [15]: Active; Activity [17]: inactive
4 | Cc1cc(Nc2ccc(O)c([N+](=O)[O-])c2)nc(-c2ccccc2)n1 | 98.8 nM | 80 to 110% | 49000 nM | 57500 nM | 496 | 154% | – | – | 1800 nM | Non-Toxic | inhibition at 1 h, 10 µM [18]: 25%; inhibition (INH) [11]: Active; Activity [17]: inactive
5 | COc1cccc(Nc2nc(-c3cccnc3)nc3ccccc23)c1 | 1020 nM | 80 to 110% | – | – | – | 137% | 4780 nM | > 25% | 50 nM | – | –
6 | COc1ccc(Nc2nc(-c3ccncc3)nc3ccccc23)cc1 | 742 nM | 80 to 110% | – | – | – | 137% | – | – | 70 nM | – | inhibition at 1 h, 10 µM [18]: 25%
7 | N#Cc1cccc(Nc2nc(-c3cccnc3)nc3ccccc23)c1 | 108 nM | 80 to 110% | 75300 nM | 90700 nM | 697 | 151% | – | – | 350 nM | Non-Toxic | inhibition (INH) [11]: Active; Activity [17]: inactive
8 | COc1ccc(Nc2nc(-c3ccncc3)nc3ccccc23)cc1C(F)(F)F | 146 nM | 80 to 110% | 2880 nM | 2460 nM | 19.7 | – | 2780 nM | > 25% | – | – | –
9 | COc1ccc(Nc2nc(-c3ccncc3)nc3ccccc23)cc1OC | 545 nM | 80 to 110% | – | – | – | 150% | 2080 nM | > 25% | 10 nM | – | –
10 | CC(C)(C)OC(=O)c1cccc(Nc2nc(-c3ccncc3)nc3ccccc23)c1 | 299 nM | 80 to 110% | – | – | – | 40% | 334 nM | > 25% | 1540 nM | – | –
11 | N#Cc1cccc(Nc2nc(-c3ccncc3)nc3ccccc23)c1 | 134 nM | 80 to 110% | 88100 nM | 112000 nM | 657 | 178% | – | – | 16 nM | Non-Toxic | –
12 | COc1cccc(Nc2nc(-c3ccncc3)nc3ccccc23)c1 | 558 nM | 80 to 110% | – | – | – | 132% | 5430 nM | > 25% | 42 nM | – | inhibition (INH) [19]: Active; inhibition (INH) [20]: Active; inhibition (INH) [21]: Active
